PfM18AAP inh: PfM18AAP inhibitors, malaria aminopeptidase, primary screen, biochemical, QFRET, recombinant enzyme | M18 aspartyl aminopeptidase (Plasmodium falciparum 3D7) | AID 1822, 2009 | H-Glu-NHMec fluorogenic cleavage | inhibition, % at 7.35 µM | hit rate 1.2% among 290,000;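 active = inhibition above the campaign mean inhibition over all tested compounds plus 3 SD, cut at about 28% in these data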;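 also: 0% = plate median of test compound wells and 100% = 2 mM ZnCl2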
HDAC3 inhib: HDAC3 deacetylase inhibitors, primary screen, biochemical, fluorescence, cell-free homogeneous; recombinant HDAC3, fluorogenic peptide/trypsin coupled; inhibition, % at 8.3 µM; hit rate 0.15% among 320,000; in the data active = inhibition above about 26%, passing the limit was not always enough; inconclusive = no clear call, values can overlap the other calls
AHR act: AHR activators, primary screen, cell-based, luminescence, luciferase reporter, human. AHR-responsive luciferase reporter cells. activation, % at 5 µM. hit rate 2.5% among 320,000. AID 2796, 2010; in the data active = activation above about 47%;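 also: 0% = vehicle wells and 100% = reference agonist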
SENP1 FRET inh: human SENP1 catalytic domain inhibitors, primary screen, biochemical, FRET, uHTS | Sentrin-specific protease 1 (Homo sapiens), Q9P0U3 | recombinant SENP1 catalytic domain, CyPet-SUMO1-YPet FRET cleavage | inhibition, % at 10 µM | hit rate 0.21% among 360,000 | AID 624204, 2012;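 active = inhibition at least 30% at 10 µM, raw YFP signal under a set limit, fluorescence ratio 0.5 to 1.5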;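 also: 0% = enzyme with DMSO and 100% = no enzyme wells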
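Material – human SENP1 catalytic domain · Input – SENP1 enzyme, 20 pM final · Compound dosing – single concentration of 10 µM compound, 0.5% DMSO final · Timing – enzyme reaction for 50 min at room temperature, dark · Measured by – FRET fluorescence in CFP and YFP emission channels · Control set – no-enzyme wells low, DMSO-plus-enzyme wells high control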
GAA850 FXN act: FXN promoter activators, primary screen, cell-based, luciferase luminescence, HEK293 lucGAA850; HEK293 lucGAA850 FXN promoter luciferase reporter, 24 h; percent of 10 µM SAHA response; activation, % at 6 µM; hit rate 0.56% among 360,000; AID 540364, 2011;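 active = activation above the average of all compounds screened plus 3 SD, cutoff fixed separately per campaign, cut at about 7.5% in these data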;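 also: 0% = DMSO wells and 100% = 10 µM SAHA wells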
Fh CTSL1 inh: Fasciola hepatica cathepsin L1 inhibitors, primary screen, counter-screen for PFM18AAP inhibitor project, biochemical, QFRET, fluorogenic peptide substrate; recombinant F. hepatica cathepsin L1, Z-Leu-Arg-MCA fluorescence; inhibition, % at 5.96 µM; hit rate 0.49% among 300,000;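 active = inhibition above the mean of all tested compounds plus 3 SD, set per screening campaign, cut at about 17% in these data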;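 also: 0% = plate median of test compound wells and 100% = 1 µM Z-Phe-Ala-diazomethylketone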
The depositor's hits bear a star. Sampled rows, rich in hits. Any-hit rate of the full collection: about 4.2%.

Screening COc1ccc2[nH]c(C(=O)Nc3ncc(C)cc3Br)cc2c1 returned PfM18AAP inh 0.1, HDAC3 inhib -2.2, AHR act 2.8, SENP1 FRET inh 0.5, GAA850 FXN act 1.4 and Fh CTSL1 inh -0.1.
`O=C(Nc1nc2c(F)cc(F)cc2s1)C1CC(=O)N(Cc2ccco2)C1` (stereo unspecified) gave PfM18AAP inh -16.0, HDAC3 inhib 0.0, AHR act 59.9*, SENP1 FRET inh -1.8, GAA850 FXN act 3.3 and Fh CTSL1 inh 0.0.
`COc1cc2c(C#N)c(N3CCCC3)nc(N)c2c(N)n1` gave PfM18AAP inh 5.2, HDAC3 inhib -1.4, AHR act 15.9, SENP1 FRET inh -28.6, GAA850 FXN act 2.1 and Fh CTSL1 inh -0.2.
Screening C[C@H]1CCC(=O)N([C@H](COc2ccccc2)Cc2ccccc2)CC1 returned PfM18AAP inh 4.2, HDAC3 inhib 2.2, AHR act 3.2, SENP1 FRET inh -1.6, GAA850 FXN act -1.1 and Fh CTSL1 inh 3.1.
For Nc1cc(-c2nc3ncccc3o2)ccc1Cl the results were PfM18AAP inh 0.3, HDAC3 inhib -10.2, AHR act 59.0*, SENP1 FRET inh -0.2, GAA850 FXN act 4.8 and Fh CTSL1 inh -0.2.
O=C(CNS(=O)(=O)c1ccccc1)OCC(=O)c1c[nH]c2ccccc12 was read as HDAC3 inhib -1.6, AHR act 47.4*, SENP1 FRET inh 2.0 and GAA850 FXN act 2.0.
For N#C/C(=N\Nc1cccc2ccccc12)c1nnc2n1CCCCC2 the results were PfM18AAP inh -6.0, HDAC3 inhib -7.5, AHR act 54.2*, SENP1 FRET inh 5.5, GAA850 FXN act 2.8 and Fh CTSL1 inh 0.3.
For COc1ccc(Cl)cc1NC(=O)NC(C)C the results were PfM18AAP inh -2.5, HDAC3 inhib 0.8, AHR act 0.3, SENP1 FRET inh 2.1, GAA850 FXN act -0.5 and Fh CTSL1 inh -7.5.
Screening Clc1ccccc1-c1nc2ccccc2c2nc3ccccc3n12 returned PfM18AAP inh -8.8, HDAC3 inhib 2.9, AHR act 2.2, SENP1 FRET inh -0.6, GAA850 FXN act 0.5 and Fh CTSL1 inh 3.9.
For CN(C)CCCNC(=O)CC(c1ccc(F)cc1)c1ccco1 (stereo unspecified) the results were PfM18AAP inh 0.2, HDAC3 inhib 4.8, AHR act 3.4, SENP1 FRET inh 0.9, GAA850 FXN act 2.0 and Fh CTSL1 inh 3.2.
For COc1cccc(CNc2ccc3c(c2)nc(C)n3C)c1OC the results were PfM18AAP inh 9.3, HDAC3 inhib -13.4, AHR act 67.1*, SENP1 FRET inh 2.3, GAA850 FXN act 3.0 and Fh CTSL1 inh -3.4.
COc1ccc(Nc2nc(-c3cccs3)cs2)cc1 was read as PfM18AAP inh 16.3, HDAC3 inhib -0.2, AHR act 49.2* and Fh CTSL1 inh -0.3.
For CCCc1cc(=O)n2[nH]c(NCc3c(Cl)cccc3Cl)nc2n1 the results were PfM18AAP inh 3.1, HDAC3 inhib -1.0, AHR act 3.6, SENP1 FRET inh 0.2, GAA850 FXN act 1.7 and Fh CTSL1 inh -1.8.
For COc1cccc(S(=O)(=O)Nc2ccc3c(c2)OCCO3)c1 the results were PfM18AAP inh 3.9, HDAC3 inhib 2.9, SENP1 FRET inh 0.1 and GAA850 FXN act -5.2.
For Cc1cc2cc(C)c(NCCNC(=O)c3ccccc3)nc2cc1C the results were PfM18AAP inh -1.8, HDAC3 inhib -2.8, AHR act 63.3*, SENP1 FRET inh 1.2, GAA850 FXN act 2.3 and Fh CTSL1 inh 2.6.
Cc1cc(Br)cn2c(CC(C)(C)C)c(C3CCCCC3)nc12 was read as SENP1 FRET inh -0.7.
CC1(C)CCC(=O)N2CC[C@H]3C[C@H](OC(=O)Nc4ccc5c(c4)OCO5)C[C@@H]1[C@H]32 was read as PfM18AAP inh -8.3, HDAC3 inhib 6.6, AHR act 60.1*, SENP1 FRET inh -0.4, GAA850 FXN act -0.3 and Fh CTSL1 inh 2.3.
S=C1NC2=C(CCCC2=C2SCCS2)C(c2ccccc2)N1 (stereo unspecified) was read as PfM18AAP inh -12.0, HDAC3 inhib 95.0*, AHR act 16.2, SENP1 FRET inh -0.7, GAA850 FXN act -1.1 and Fh CTSL1 inh 0.3.
COc1cccc(CN2CC(C(=O)NCCOc3cccnc3)CCC2=O)c1 (stereo unspecified) was read as PfM18AAP inh -1.8, AHR act -1.3, SENP1 FRET inh 0.8, GAA850 FXN act 0.5 and Fh CTSL1 inh -2.6.
Cc1ccc(N/N=C/c2ccncc2)cc1 was read as PfM18AAP inh 7.4, HDAC3 inhib 9.6, AHR act 50.8*, SENP1 FRET inh -3.4, GAA850 FXN act 4.5 and Fh CTSL1 inh 7.2.
`C[C@H](NC(=O)[C@H]1N2C(=O)c3ccccc3C2SC1(C)C)C(=O)N1CCCCC1` (stereo partly specified) gave PfM18AAP inh -7.0, HDAC3 inhib -4.7, AHR act 1.1, SENP1 FRET inh -5.1, GAA850 FXN act 0.1 and Fh CTSL1 inh 1.2.
Screening O=C(N/N=C\c1c(O)ccc2ccccc12)c1cncc(Br)c1 returned PfM18AAP inh 24.6, HDAC3 inhib -6.7, AHR act 67.5*, SENP1 FRET inh -28.0, GAA850 FXN act -6.6 and Fh CTSL1 inh 6.8.
CSc1nc(-c2ccco2)nn1C(=O)c1ccco1 was read as PfM18AAP inh 17.8, HDAC3 inhib 71.7*, AHR act 0.4, SENP1 FRET inh 2.3, GAA850 FXN act -0.5 and Fh CTSL1 inh -2.7.
Cc1ccccc1N=Nc1c(O)[nH]c2ccccc12 was read as HDAC3 inhib 3.8, AHR act 47.8*, SENP1 FRET inh -4.1, GAA850 FXN act 0.8 and Fh CTSL1 inh 7.1.
`COc1cc(/C=N/NC(=O)c2nc(-c3ccccc3)n(-c3ccccc3)n2)ccc1O` gave PfM18AAP inh 2.0, HDAC3 inhib 12.9, AHR act -0.3, SENP1 FRET inh 2.1, GAA850 FXN act 0.8 and Fh CTSL1 inh 1.9.
`O=C(Nc1ccc(C(F)(F)F)cc1)c1ccc2ncsc2c1` gave PfM18AAP inh 2.7, HDAC3 inhib -5.9, AHR act 41.9, SENP1 FRET inh -7.0, GAA850 FXN act 6.1 and Fh CTSL1 inh -2.4.
For Oc1ccc(/C=N/n2c(-c3ccco3)csc2=Nc2cccnc2)c(O)c1 the results were PfM18AAP inh 11.8, HDAC3 inhib -2.6, AHR act 12.3, SENP1 FRET inh -22.4, GAA850 FXN act -7.0 and Fh CTSL1 inh 2.2.
COc1cc(OC)c(NC2=CC(=O)C(=O)c3ccccc32)cc1Cl was read as PfM18AAP inh 1.8, HDAC3 inhib -1.8, AHR act 12.4, SENP1 FRET inh 1.0, GAA850 FXN act -0.8 and Fh CTSL1 inh 22.7*.
`COc1ccc(NC(=O)Nc2cccc(C(=O)N3CCOCC3)c2)cc1OC` gave PfM18AAP inh 3.6, HDAC3 inhib 5.1, AHR act 20.3, SENP1 FRET inh 1.5, GAA850 FXN act 1.2 and Fh CTSL1 inh 17.4*.
For O=S1(=O)N[C@H](Cc2ccccc2)COc2cc(N3CCC[C@@H]3CO)ccc21 the results were SENP1 FRET inh 0.0.

Screening data (PubChem BioAssay)
